# Results reported in ChEMBL document CHEMBL1811845, “Modulation of GABAA-receptors by honokiol and derivatives: subtype selectivity and structure-activity relationship” (J Med Chem, 2011).
# pEC50: −log10 of the molar value.
# How the values were obtained:
# [1] = biological target: T1, Gamma-aminobutyric acid receptor subunit alpha-5/beta-2 (Homo sapiens, UniProt P31644+P47870); test: Modulation of GABA Aalpha5beta2 receptor expressed in Xenopus laevis oocytes assessed as potentiation of GABA-induced chloride current at holding potential -70 mV by two-microelectrode voltage clamp technique; format: cell-based, Oocyte
# T1 sequence (P47870 whole entry): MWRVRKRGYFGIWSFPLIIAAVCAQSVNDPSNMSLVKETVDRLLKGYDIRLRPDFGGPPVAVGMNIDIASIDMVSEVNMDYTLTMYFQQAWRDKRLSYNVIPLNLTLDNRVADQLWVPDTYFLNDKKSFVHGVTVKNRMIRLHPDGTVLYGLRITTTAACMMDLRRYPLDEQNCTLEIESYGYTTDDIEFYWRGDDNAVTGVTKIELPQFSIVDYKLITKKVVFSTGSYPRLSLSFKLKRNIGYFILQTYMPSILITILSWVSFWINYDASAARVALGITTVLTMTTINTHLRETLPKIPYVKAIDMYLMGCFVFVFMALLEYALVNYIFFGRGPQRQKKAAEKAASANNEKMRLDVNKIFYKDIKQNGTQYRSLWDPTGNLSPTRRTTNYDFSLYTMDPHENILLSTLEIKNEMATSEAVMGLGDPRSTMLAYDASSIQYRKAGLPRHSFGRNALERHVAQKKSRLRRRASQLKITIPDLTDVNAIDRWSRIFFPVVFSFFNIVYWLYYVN
# T1 sequence (P31644 whole entry): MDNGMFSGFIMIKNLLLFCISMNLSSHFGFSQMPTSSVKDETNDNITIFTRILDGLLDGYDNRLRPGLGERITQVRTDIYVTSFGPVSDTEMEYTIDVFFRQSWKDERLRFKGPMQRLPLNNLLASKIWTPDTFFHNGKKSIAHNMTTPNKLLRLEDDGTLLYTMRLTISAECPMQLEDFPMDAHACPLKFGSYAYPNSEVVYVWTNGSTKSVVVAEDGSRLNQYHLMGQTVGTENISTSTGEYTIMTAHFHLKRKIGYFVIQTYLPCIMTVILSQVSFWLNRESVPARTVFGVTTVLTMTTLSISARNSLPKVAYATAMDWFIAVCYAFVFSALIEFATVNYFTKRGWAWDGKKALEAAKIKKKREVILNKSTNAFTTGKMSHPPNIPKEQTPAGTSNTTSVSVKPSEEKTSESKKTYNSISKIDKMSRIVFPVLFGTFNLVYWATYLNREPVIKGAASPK
# Summary of the method: (§1)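 Stage V–VI Xenopus oocytes, defolliculated with 2 mg/mL collagenase, injected with α(1, 2, 3 or 5) and β2 cRNAs mixed 1:1, then kept at 18 °C in ND96 (pH 7.4). Enhancement = I(GABA+compound)/IGABA − 1. Curves were Hill-fitted for EC50. Bath DMSO was at most 0.3%, matched in controls.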
# [2] = test system: Oocyte; test: Modulation of GABA alpha1beta2gamma2s receptor expressed in Xenopus laevis oocytes assessed as potentiation of GABA-induced chloride current at holding potential -70 mV at 10 uM by two-microelectrode voltage clamp technique in presence of 1 uM of flumazenil relative to GABA; format: cell-based
# [3] = Modulation of GABA alpha1beta2gamma2s receptor expressed in Xenopus laevis oocytes assessed as potentiation of GABA-induced chloride current at holding potential -70 mV by two-microelectrode voltage clamp technique; format: cell-based; details: Oocyte
# Summary of the method: (§2)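 Oocytes were injected with α1, β2 and γ2s cRNAs mixed 1:1:10 and stored at 18 °C in ND96 (pH 7.4). GABA was applied at a concentration giving 3–7% of maximal current, determined for each oocyte. Enhancement was taken as (I(GABA+compound)/IGABA) − 1. Concentration–response data were fitted to a Hill equation. Control solutions carried equal DMSO, at most 0.3%.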
# [4] = biological target: T2, Gamma-aminobutyric acid receptor subunit alpha-3/ beta-2 (Homo sapiens, UniProt P34903+P47870); test: Modulation of GABA Aalpha3beta2 receptor expressed in Xenopus laevis oocytes assessed as potentiation of GABA-induced chloride current at holding potential -70 mV by two-microelectrode voltage clamp technique; format: cell-based, Oocyte; summary of the method: as §1
# T2 sequence (P47870 whole entry): T1 sequence (P47870 whole entry)
# T2 sequence (P34903 whole entry): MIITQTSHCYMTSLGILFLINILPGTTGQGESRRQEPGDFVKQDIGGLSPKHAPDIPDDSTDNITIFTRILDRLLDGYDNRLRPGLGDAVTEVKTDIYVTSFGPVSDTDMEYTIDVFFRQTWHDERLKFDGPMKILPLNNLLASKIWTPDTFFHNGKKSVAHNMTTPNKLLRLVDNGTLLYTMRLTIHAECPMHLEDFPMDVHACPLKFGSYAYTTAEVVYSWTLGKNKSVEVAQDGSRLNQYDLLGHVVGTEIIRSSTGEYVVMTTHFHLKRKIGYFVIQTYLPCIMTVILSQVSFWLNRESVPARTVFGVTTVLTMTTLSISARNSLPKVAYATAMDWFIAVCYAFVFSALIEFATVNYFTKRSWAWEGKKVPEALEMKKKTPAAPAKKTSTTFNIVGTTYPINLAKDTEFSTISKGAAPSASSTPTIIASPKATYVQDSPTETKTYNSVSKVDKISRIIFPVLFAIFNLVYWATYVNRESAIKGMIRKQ
# [5] = test system: Oocyte; test: Modulation of GABA alpha1beta2gamma2s receptor expressed in Xenopus laevis oocytes assessed as potentiation of GABA-induced chloride current at holding potential -70 mV at 10 uM by two-microelectrode voltage clamp technique relative to GABA; format: cell-based
# [6] = Octanol-water partition coefficient, log P of the compound; format: physicochemical; details: read-out: logP
# [7] = test system: Oocyte; test: Modulation of GABA alpha1beta2gamma2s receptor expressed in Xenopus laevis oocytes assessed as potentiation of GABA-induced chloride current at holding potential -70 mV by two-microelectrode voltage clamp technique relative to GABA; format: cell-based; summary of the method: as §2
# [8] = biological target: Gamma-aminobutyric acid receptor subunit alpha-3/ beta-2 (Homo sapiens) (UniProt P47870+P34903); test: Modulation of GABA Aalpha3beta2 receptor expressed in Xenopus laevis oocytes assessed as potentiation of GABA-induced chloride current at holding potential -70 mV by two-microelectrode voltage clamp technique relative to GABA; format: cell-based; details: Oocyte
# Summary of the method: (§3)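 Oocytes were injected with α1, α2, α3 or α5 plus β2 cRNA at a 1:1 ratio and stored at 18 °C in ND96, pH 7.4. Enhancement was (I(GABA+compound)/IGABA)−1, and concentration-response data were Hill-fitted for EC50 and nH. Matched DMSO was ≤0.3%.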
# [9] = biological target: Gamma-aminobutyric acid receptor subunit alpha-2/beta-2 (Homo sapiens) (UniProt P47870+P47869); test: Modulation of GABA Aalpha2beta2 receptor expressed in Xenopus laevis oocytes assessed as potentiation of GABA-induced chloride current at holding potential -70 mV by two-microelectrode voltage clamp technique relative to GABA; format: cell-based; details: Oocyte; summary of the method: as §3
# [10] = biological target: GABA-A receptor alpha-1/beta-3 (Homo sapiens) (UniProt P14867+P28472); test: Modulation of GABA Aalpha1beta3 receptor expressed in Xenopus laevis oocytes assessed as potentiation of GABA-induced chloride current at holding potential -70 mV by two-microelectrode voltage clamp technique relative to GABA; format: cell-based; details: Oocyte
# Summary of the method: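 α1β3 receptors were expressed in defolliculated stage V–VI Xenopus oocytes and kept at 18 °C in ND96, pH 7.4. Potentiation was computed as (I(GABA+compound)/IGABA)−1, and EC50 and Hill coefficient came from nonlinear fits. Matched DMSO was ≤0.3%.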
smiles,measurement,setting,value
C=CCc1ccc(O)c(-c2ccc(O)c(CC=C)c2)c1 [HONOKIOL],pEC50,[1],4.63
same,Activity,[2],116%
same,pEC50,[3],4.44
same,pEC50,[4],4.28
same,Activity,[5],101%
same,logP,[6],5.16
same,Smax,[7],1320%
same,Smax,[8],2390%
same,Smax,[9],1130%
same,Smax,[10],878%
